Assay results as given in ChEMBL document CHEMBL1121504, “Aporphines. 31. Synthesis and antitumor activity of aporphine nitrogen mustards” (1980).

Columns and labels:
[1] = Antitumor activity against intracerebrally implanted ependymoblastoma (EM) tumor system at dose 4 mg/kg; type: functional
Procedure, shortened: (§1)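 Tumor implanted […] and treated at the listed mg/kg doses under standard NCI protocols. Activity is read out as T/C, the treated-to-control ratio.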

P388 [2] = assay: Antitumor activity against intraperitoneally implanted lymphocytic leukemia (P388) system at dose 4 mg/kg; type: functional, Mus musculus; conditions: route intraperitoneal
Procedure, shortened: (§2)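 Murine-screen tumor implanted intraperitoneally and treated at the listed mg/kg doses under standard NCI protocols. Activity is read out as T/C, the treated-to-control ratio.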

P388 [3] = assay: Antitumor activity against intraperitoneally implanted lymphocytic leukemia (P388) system at dose 16 mg/kg; type: functional, Mus musculus; conditions: route intraperitoneal; procedure, shortened: as §2
Mus musculus [4] = assay: (§3) Antitumor activity against intraperitoneally implanted lymphoid leukemia (LE1210) tumor system at dose 25 mg/kg; type: functional; conditions: route intraperitoneal; procedure, shortened: as §2
Mus musculus [5] = assay: Antitumor activity against intraperitoneally implanted lymphoid leukemia (LE1210) tumor system at dose 12.5 mg/kg; type: functional; conditions: route intraperitoneal; procedure, shortened: as §2
Mus musculus [6] = assay: Antitumor activity against intraperitoneally implanted lymphoid leukemia (LE1210) tumor system at dose 6.25 mg/kg; type: functional; conditions: route intraperitoneal; procedure, shortened: as §2
[7] = Antitumor activity against intracerebrally implanted ependymoblastoma (EM) tumor system at dose 8 mg/kg; type: functional; procedure, shortened: as §1
Mus musculus [8] = assay: (§4) Antitumor activity against intraperitoneally implanted lymphoid leukemia (LE1210) tumor system at dose 50 mg/kg; type: functional; conditions: route intraperitoneal; procedure, shortened: as §2
P388 [9] = assay: Antitumor activity against intraperitoneally implanted lymphocytic leukemia (P388) system at dose 8 mg/kg; type: functional, Mus musculus; conditions: route intraperitoneal; procedure, shortened: as §2
Mus musculus [10] = assay: (§5) Antitumor activity against intraperitoneally implanted lymphoid leukemia (LE1210) tumor system at dose 100 mg/kg; type: functional; conditions: route intraperitoneal; procedure, shortened: as §2
[11] = Antitumor activity against intracerebrally implanted ependymoblastoma (EM) tumor system at dose 16 mg/kg; type: functional; procedure, shortened: as §1
P388 [12] = assay: Antitumor activity against intraperitoneally implanted P388 lymphocytic leukemia (P388) system at dose 25 mg/kg; type: functional, Mus musculus; conditions: route intraperitoneal; procedure, shortened: as §2
P388 [13] = assay: Antitumor activity against intraperitoneally implanted P388 lymphocytic leukemia (P388) system at dose 6.25 mg/kg; type: functional, Mus musculus; conditions: route intraperitoneal; procedure, shortened: as §2
P388 [14] = assay: Antitumor activity against intraperitoneally implanted P388 lymphocytic leukemia (P388) system at dose 3.13 mg/kg; type: functional, Mus musculus; conditions: route intraperitoneal; procedure, shortened: as §2
P388 [15] = assay: Antitumor activity against intraperitoneally implanted P388 lymphocytic leukemia (P388) system at dose 12.5 mg/kg; type: functional, Mus musculus; conditions: route intraperitoneal; procedure, shortened: as §2
[16] = Antitumor activity against intracerebrally implanted ependymoblastoma (EM) tumor system at dose 12.5 mg/kg; type: functional; procedure, shortened: as §1
B16 [17] = assay: Antitumor activity against intracerebrally implanted B16 melanoma tumor system at dose 16 mg/kg; type: functional, Mus musculus; procedure, shortened: as §1
[18] = Antitumor activity against intracerebrally implanted ependymoblastoma (EM) tumor system at dose 50 mg/kg; type: functional; procedure, shortened: as §1
B16 [19] = assay: Antitumor activity against intracerebrally implanted B16 melanoma tumor system at dose 8 mg/kg; type: functional, Mus musculus; procedure, shortened: as §1
P388 [20] = assay: Antitumor activity against intraperitoneally implanted lymphocytic leukemia (P388) system at dose 25 mg/kg; type: functional, Mus musculus; conditions: route intraperitoneal; procedure, shortened: as §2
P388 [21] = assay: Antitumor activity against intraperitoneally implanted lymphocytic leukemia (P388) system at dose 50 mg/kg; type: functional, Mus musculus; conditions: route intraperitoneal; procedure, shortened: as §2
B16 [22] = assay: Antitumor activity against B16 melanoma tumor system at dose 25 mg/kg; type: functional, Mus musculus
Procedure, shortened: (§6)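 B16 melanocarcinoma assay run at the listed mg/kg doses under standard NCI protocols. Activity is read out as T/C, the treated-to-control ratio.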

P388 [23] = assay: Antitumor activity against intraperitoneally implanted lymphocytic leukemia (P388) system at dose 6.25 mg/kg; type: functional, Mus musculus; conditions: route intraperitoneal; procedure, shortened: as §2
P388 [24] = assay: Antitumor activity against intraperitoneally implanted lymphocytic leukemia (P388) system at dose 12.5 mg/kg; type: functional, Mus musculus; conditions: route intraperitoneal; procedure, shortened: as §2
L1210 [25] = assay: as §4; type: functional, Mus musculus; conditions: route intraperitoneal; procedure, shortened: as §2
B16 [26] = assay: Antitumor activity against B16 melanoma tumor system at dose 12.5 mg/kg; type: functional, Mus musculus; procedure, shortened: as §6
L1210 [27] = assay: as §3; type: functional, Mus musculus; conditions: route intraperitoneal; procedure, shortened: as §2
[28] = Antitumor activity against intracerebrally implanted ependymoblastoma (EM) tumor system at dose 25 mg/kg; type: functional; procedure, shortened: as §1
L1210 [29] = assay: as §5; type: functional, Mus musculus; conditions: route intraperitoneal; procedure, shortened: as §2
B16 [30] = assay: Antitumor activity against B16 melanoma tumor system at dose 50 mg/kg; type: functional, Mus musculus; procedure, shortened: as §6

## COc1cc2c3c(c1)-c1c(ccc(OC)c1OC)CC3N(CCN(CCCl)CCCl)CC2 (stereo not given)
[1]
  T/C: 108
P388 [2]
  T/C: 106
P388 [3]
  T/C: 113
Mus musculus [4]
  T/C: 101
Mus musculus [5]
  T/C: 98
Mus musculus [6]
  T/C: 101
[7]
  T/C: 104
Mus musculus [8]
  T/C: 101
P388 [9]
  T/C: 127
Mus musculus [10]
  T/C: 87
[11]
  T/C: 108

## COc1ccc2c(c1O)-c1cc(O)cc3c1C(C2)N(C(=O)CN(CCCl)CCCl)CC3 (stereo not given)
P388 [12]
  T/C: 114
P388 [13]
  T/C: 149
P388 [14]
  T/C: 130
P388 [15]
  T/C: 158

## COc1ccc2c(c1OC(C)=O)-c1cc(O)cc3c1C(C2)N(C(=O)CN(CCCl)CCCl)CC3 (stereo not given)
[16]
  T/C: 94
B16 [17]
  T/C: 102
[18]
  T/C: 86
B16 [19]
  T/C: 111
P388 [20]
  T/C: 168
P388 [21]
  T/C: 130
B16 [22]
  T/C: 135
P388 [23]
  T/C: 143
P388 [24]
  T/C: 174
L1210 [25]
  T/C: 127
B16 [26]
  T/C: 134
L1210 [27]
  T/C: 136
[28]
  T/C: 99
L1210 [29]
  T/C: 88
B16 [30]
  T/C: 170
